Source: PubChem BioAssay (The Scripps Research Institute Molecular Screening Center)
An excerpt weighted towards active compounds, which were near 2.7% of everything screened.
PRMT1 FP inh – blocks human protein arginine methyltransferase 1. Q99873. recombinant PRMT1, activity-based probe fluorescence polarization. inhibition, % at 2.79 µM. 370,000 tested, 1.3% active;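 active = inhibition above about 21% made by adding two undisclosed values, limit read from the data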
Target sequence (Q99873 whole entry, looked up): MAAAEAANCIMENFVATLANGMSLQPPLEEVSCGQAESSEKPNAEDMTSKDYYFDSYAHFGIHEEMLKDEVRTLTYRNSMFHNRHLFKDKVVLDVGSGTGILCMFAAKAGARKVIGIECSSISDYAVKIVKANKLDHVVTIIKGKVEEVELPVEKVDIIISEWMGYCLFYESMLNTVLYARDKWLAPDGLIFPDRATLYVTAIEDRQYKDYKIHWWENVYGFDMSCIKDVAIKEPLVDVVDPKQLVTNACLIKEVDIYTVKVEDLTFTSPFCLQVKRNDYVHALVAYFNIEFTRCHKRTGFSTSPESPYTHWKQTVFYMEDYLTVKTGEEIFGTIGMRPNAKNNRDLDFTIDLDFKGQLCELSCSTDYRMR
PAD4 FP inh – inhibitors of human PAD4; Q9UM07; recombinant PAD4, RCA probe fluorescence polarization; inhibition, % at 6.36 µM; 330,000 tested, 0.41% active;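 active = percent inhibition above a cutoff equal to the mean of all tested compounds plus 3 SD, cut at about 15% in these data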;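 note: 0% = PAD4 with RCA probe and DMSO and 100% = probe without PAD4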
RBBP9 inhibitor – human RBBP9 hydrolase inhibition. O75884. recombinant RBBP9, FP-Rh probe fluorescence polarization. 220,000 tested, 0.2% active. inhibition, % at 7.94 µM;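 active = inhibition above the campaign mean of all tested compounds plus 3 SD, cut at about 14% in these data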;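 note: plate controls were DMSO wells with RBBP9 for no effect and wells lacking RBBP9 protein for full effect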
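Material: RBBP9 protein. Amount: RBBP9 at 2.5 µM in dispensed solution, before mixing. Schedule: 30 min then 45 min, 25 °C. Medium: Tris buffer pH 8.0, NaCl, Pluronic. Measured by: fluorescence polarization. Measure: percent inhibition from mP, scaled between DMSO and no-protein wells. Replication: one well per compound.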
GSTO1 inh – counter-screen for RBBP9 inhibitors: inhibitors of human GSTO1; recombinant GSTO1, activity-based probe fluorescence polarization; inhibition, % at 5.96 µM; 300,000 tested, 1.1% active;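 active = inhibition above the campaign mean inhibition plus 3 SD, cut at about 35% in these data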;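 note: 0% = GSTO1-1 with DMSO and 100% = wells lacking GSTO1-1 enzyme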
Target sequence (P78417 whole entry, looked up): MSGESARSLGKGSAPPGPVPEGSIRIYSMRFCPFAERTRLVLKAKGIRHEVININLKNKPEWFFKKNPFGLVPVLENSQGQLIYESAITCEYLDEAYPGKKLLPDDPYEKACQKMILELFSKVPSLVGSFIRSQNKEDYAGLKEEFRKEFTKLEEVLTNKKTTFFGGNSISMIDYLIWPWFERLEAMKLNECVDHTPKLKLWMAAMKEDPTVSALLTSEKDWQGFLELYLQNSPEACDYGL
SIAE primary – human SIAE inhibition, primary screen | 370,000 tested, 0.69% active | SIAE FP-Rh probe binding, fluorescence polarization | Q9HAT2 | inhibition, % at 9.66 µM;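 active = inhibition above a cutoff: mean of compounds within the control limits plus 3 SD of those, cut at about 17% in these data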;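 note: 0% = plate median of compound wells and 100% = probe without SIAE protein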
SIAE confirm – confirmation of human SIAE inhibitors; AID 1117263; SIAE FP-Rh activity-based probe, fluorescence polarization; shares compounds with SIAE primary; inhibition, % at 9.66 µM; 2,300 tested, 13% active;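 active = mean inhibition of the replicates above the hit cutoff set in the primary screen, cut at about 17% in these data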;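 note: 0% = SIAE with DMSO and probe and 100% = probe without SIAE; inhibitors lower polarization as more probe stays unbound to SIAE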
* = called active by the depositor; / = not tested or not shown; ! = not active in a repeat.

SMILES | PRMT1 FP inh | PAD4 FP inh | RBBP9 inhibitor | GSTO1 inh | SIAE primary | SIAE confirm
CCCCNc1c(-c2ccc(OC)c(SC(C)CC)c2)nc2cc(C)ccn12 (stereo not drawn) | 5 | -2 | / | / | 18*! | 10
CC(=O)c1ccc2c(c1)C1C=CCC1C(C(=O)O)N2 (stereo not drawn) | 71* | / | 11 | / | 34* | 8
CCC(CCC(=O)Nc1cccc([N+](=O)[O-])c1)C(=O)O (stereo not drawn) | 0 | -1 | -3 | 1 | 23* | 4
O=C(Nc1ccccc1-c1ccccc1)c1ccccc1Br | -6 | 2 | / | 4 | 10 | /
COc1ccc2c(c1)CC=C1C2CCC2(C)C(=O)C(=NO)CC12 (stereo not drawn) | -3 | / | / | / | 19* | 22*
CC1CC(C)CN(C(=O)CNS(=O)(=O)c2cccs2)C1 (stereo not drawn) | -2 | 4 | / | -1 | 2 | /
COc1ccc(/C(C)=N/NC(=S)NCCc2ccccc2)c(O)c1 | 7 | 4 | / | -29 | 25* | 24*
CC1(C)OC(=O)C(=NNc2ccccc2C(=O)O)C(=O)O1 | 4 | -6 | -2 | -12 | 3 | /
O=c1c(O)c(-c2cccs2)oc2ccc(Cl)cc12 | 2 | -2 | 2 | 14 | 16 | /
CN(c1ccc(NC(=O)CCc2c[nH]c3ccccc23)cc1)c1ccccn1 | 0 | / | / | / | 27* | 22*
COc1cc(/C=N/Nc2nc3ccccc3s2)ccc1OC(=O)c1ccccc1F | -1 | -2 | 3 | 4 | 21* | -11
Cc1ccc(/C=C2\Sc3ccccc3C2=O)s1 | 1 | -9 | -6 | -9 | -2 | /
COc1ccccc1C(=O)N/C(=C\c1cn(C)c2ccccc12)C(=O)N1CCOCC1 | 0 | -1 | / | -2 | 21* | -31
CC(C)Cc1nc2sc3c(SCC(N)=O)ncnc3c2c2c1CCC2 | 2 | 2 | 6 | -2 | -4 | /
NC(Cc1ccc(C(F)(F)F)cc1)c1csc(NC(=O)Nc2ccccc2Cl)n1 (stereo not drawn) | -4 | / | / | / | 20* | 21*
CCOC(=O)c1c[nH]n(-c2ccc(C)cc2)c1=O | 4 | 0 | 4 | -1 | 18* | 1
COc1ccc(C2=CC(=O)N(Nc3ccccc3)C2=O)cc1 | 8 | 3 | -4 | -2 | 1 | /
CC(=O)Nc1ccc(N2C(C(C)=O)=NN(c3ccc(Cl)cc3)C2c2sccc2C)cc1 (stereo not drawn) | -2 | 2 | -9 | 5 | 21* | 5
Cc1ccc(-c2nc(Nc3ccc(O)cc3)c3ccccc3n2)cc1 | 0 | -7 | / | -11 | 17* | -22
COc1ccc(-c2ccc(C(=O)C3CC3)cc2)cc1 | 2 | -1 | / | -5 | -9 | /
Cc1sc(N/N=C/c2cccnc2)nc1-c1ccccc1 | -1 | -4 | -10 | -8 | 17* | 0
COc1cc(SC)ccc1C(=O)Nc1ccccn1 | -1 | 2 | -6 | 0 | -2 | /
S=c1[nH]nc(-c2cccc(Cl)c2)n1/N=C/c1ccco1 | / | 2 | -11 | 5 | / | /
CCN(CC)CCOc1cc2c(nn1)Oc1ccccc1N2C | -1 | -1 | 3 | -6 | 6 | /
Cc1ccc(C(=O)NCCc2n[nH]c(=S)n2C)cc1 | 2 | -1 | -6 | -2 | 1 | /
SMILES | PRMT1 FP inh | PAD4 FP inh | RBBP9 inhibitor | GSTO1 inh | SIAE primary | SIAE confirm
O=C(NC(=S)N1CCN(c2ccc(F)cc2)CC1)c1ccccc1 | -2 | / | / | / | 8 | /
O=C1C=CC2=C3c4cc(O)c(O)cc4CC3(O)COC2=C1O (stereo not drawn) | 56* | / | / | / | 28* | 4
Cc1onc(-c2c(Cl)cccc2Cl)c1C(=O)O/N=C(\C#N)c1c(Cl)cccc1Cl | -3 | 3 | -1 | 2 | -3 | /
O=C(c1ccc(S(=O)(=O)N2CCCC2)cc1)N1CCCCC1 | 5 | -2 | / | 8 | -3 | /
Cc1ccc(NC(=O)CN2C(=O)S/C(=C/c3ccc(O)c([N+](=O)[O-])c3)C2=O)cc1C | 2 | / | 5 | / | 25* | 4
COC(=O)c1ccc(CSc2nc3c(cnn3-c3ccc(C)cc3)c(=O)[nH]2)o1 | 2 | 3 | -2 | 1 | -3 | /
O=C(CN(Cc1ccc(F)cc1)C(=O)CCC(=O)Nc1ccccn1)NCCc1ccccc1 | -7 | 3 | / | 3 | 21* | -1
CC(=O)c1sc(N/N=C\c2ccc(N(C)C)cc2)nc1C | -1 | -1 | / | 5 | 1 | /
O=c1c2cn[nH]c2[nH]c(=S)n1-c1cccc2ccccc12 | 9 | 0 | 2 | 15 | 23* | 3
C=CCn1c(SCc2csc(-c3ccc(C)cc3)n2)nnc1-c1ccccc1OC | -3 | 1 | 0 | 1 | 3 | /
CCCCn1nnc(NC(=O)c2ccc(-c3cccc([N+](=O)[O-])c3)o2)n1 | / | 2 | -1 | 3 | / | /
CN(C)c1ccc(N=Cc2nc(-c3ccccc3)oc2O)cc1 | -4 | 9 | -5 | 24 | 18* | 15
COc1cc2ccccc2cc1C(=O)N1CCN(C(C)=O)CC1 | -3 | -6 | / | 1 | 22* | 2
COc1cccc(OCc2nc(-c3cccc([N+](=O)[O-])c3)no2)c1 | 4 | 3 | 4 | 1 | -2 | /
N#C/C(=C\C=C\c1ccccc1[N+](=O)[O-])C(=O)NC1CCCCC1 | / | 0 | 3 | 16 | / | /
COc1ccc(/C=C/C(=O)NC(=S)NCCc2ccc(OC)c(OC)c2)cc1 | 2 | -1 | -4 | -2 | -7 | /
CC(C)(C)C(=O)OC12CCCN(C1)/C(=C/c1ccc(C#N)cc1)C2 (stereo not drawn) | -6 | / | / | / | 39* | 1
CCCCC1=CC2=C(c3ccco3)C(=O)C(C)(OC(=O)c3ccc(OC)cc3)C(=O)C2=CN1CCN1CCOCC1 (stereo not drawn) | / | -12 | / | 3 | / | /
Cc1cc2cc(CNC(=O)NC3CCCCC3)ccc2n1C | 3 | 0 | 1 | -1 | 6 | /
C=CCN=C(C)C1=C(O)CCC1=O | 1 | -4 | 4 | -7 | 1 | /
CC(=O)Nc1nc2cc3c(cc2s1)OCO3 | -3 | 2 | 7 | -6 | 10 | /
O=C(NCc1ccc(F)cc1)C1CCCN1C(=O)Nc1ccc(Cl)cc1 (stereo not drawn) | 0 | -1 | / | 4 | 17* | 0
O=C(Nc1ccc(N2CCOCC2)cc1)c1ccc([N+](=O)[O-])cc1 | 0 | -4 | -1 | -3 | 17* | -1
CC(C)c1ccc(OCC(=O)NNC(=S)NC(=O)c2cccs2)c(Br)c1 | 5 | -2 | / | 2 | 4 | /
CCCCCc1ccc(OCCCC[n+]2ccccc2)c(CCCCC)c1 | / | 0 | -1 | 9 | / | /
CCn1c(CO)nc2c1c(=O)[nH]c(=O)n2Cc1ccccc1 | -4 | 0 | / | 4 | 20* | -2
CCn1nnnc1NCc1ccc(N2CCCC2)cc1 | 1 | 3 | -6 | 8 | 0 | /
CCCCN1CNC(=S)N(c2ccc(C(=O)OCC)cc2)C1 | -2 | 3 | -9 | -4 | 18* | -3
CCc1c(C(=O)N/N=C/c2ccsc2)csc1C | 14 | 0 | 4 | -3 | 2 | /
NNC(=O)c1cc2ccccc2cc1O | 2 | -4 | -4 | 3 | 18* | 6
